Measurements as given in ChEMBL document CHEMBL1125383, “Benzazepinone calcium channel blockers. 4. Structure-activity overview and intracellular binding site” (J Med Chem, 1992).

How the values were obtained:
[1] = Concentration required to cause 50% relaxation of maximal contraction in circumferential rabbit aorta strips in response to KCl (100 mM); type: functional, tissue-based, Oryctolagus cuniculus
[2] = target: T1, Voltage-gated L-type calcium channel (Rattus norvegicus, UniProt P22002+Q02485+P27732); assay: Percentage decrease in blood pressure at a dose of 135 uM/kg for 6-12 hr in spontaneously hypertensive rats.; type: functional, tissue-based
Method in brief: (§1)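 Spontaneously hypertensive rats, n = 5, given 135 µmol/kg orally; systolic pressure recorded directly; maximum percent fall from predrug control noted within 0-6, 6-12 and 12-18 h windows after dosing; mean of five rats.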

[3] = target: T1, Voltage-gated L-type calcium channel; assay: Percentage decrease in blood pressure at a dose of 135 uM/kg for 0-6 h in spontaneously hypertensive rats.; type: functional, tissue-based; method in brief: as §1
[4] = target: T1, Voltage-gated L-type calcium channel; assay: Percentage decrease in blood pressure at a dose of 135 uM/kg for 12-18 hr in spontaneously hypertensive rats.; type: functional, tissue-based; method in brief: as §1
[5] = Partition coefficient (logP); type: physicochemical; conditions: octanol/water

Structure (SMILES) | IC50 ([1]; Oryctolagus cuniculus, Aorta) | Decrease in blood pressure [2] | Decrease in blood pressure [3] | Decrease in blood pressure [4] | IC50 [1] | logP [5]
CNCCN1C(=O)[C@H](OC(C)=O)[C@H](c2ccc(OCCOC)cc2)Cc2c1cccc2C(F)(F)F | 39000 nM | 5% | 5% | 7% | – | –
COc1ccc([C@@H]2Cc3c(cccc3C(F)(F)F)N(CCN(C)CCCCc3ccccc3)C(=O)[C@@H]2OC(C)=O)cc1 | 73 nM | 23% | 28% | 24% | – | –
COc1ccc([C@@H]2Cc3c(cccc3C(F)(F)F)N(CCNC(C)C)C(=O)[C@@H]2C)cc1 | 950 nM | 15% | 17% | 10% | – | –
CNCCN1C(=O)[C@H](OC(C)=O)[C@H](c2ccc(OC)cc2)Cc2c1cccc2C(F)(F)F | – | 34% | 32% | 32% | – | –
C=CCN(C)CCN1C(=O)[C@H](OC(C)=O)[C@H](c2ccc(OC)cc2)Cc2c1cccc2C(F)(F)F | 170 nM | 26% | 28% | 25% | – | –
COc1ccc([C@@H]2Cc3c(cccc3C(F)(F)F)N(CC(C)N(C)C)C(=O)[C@@H]2C)cc1 (stereo in doubt; 15m) | – | 16% | – | 12% | 400 nM | –
CCc1ccc([C@@H]2Cc3c(cccc3C(F)(F)F)N(CCN(C)C)C(=O)[C@@H]2C)cc1 | 2400 nM | 14% | 20% | 13% | – | –
CCCN(C)CCN1C(=O)[C@H](OC(C)=O)[C@H](c2ccc(OC)cc2)Cc2c1cccc2C(F)(F)F | 190 nM | 26% | 27% | 28% | – | –
COc1ccc([C@@H]2Cc3c(cccc3C(F)(F)F)N(CCN(C)C(C)C)C(=O)[C@@H]2C)cc1 | 810 nM | 15% | 18% | 14% | – | –
COc1ccc([C@@H]2Cc3c(cccc3C(F)(F)F)N(CCN(C(C)C)C(C)C)C(=O)[C@@H]2C)cc1 | 4200 nM | 8% | 14% | 8% | – | –
COc1ccc([C@@H]2Cc3c(cccc3C(F)(F)F)N(CC[N+](C)(C)C)C(=O)[C@@H]2C)cc1.[I-] | 6200 nM | 22% | 25% | 21% | – | –
COc1ccc([C@@H]2Cc3c(cccc3C(F)(F)F)N(CCN(C)C)C(=O)[C@@H]2OC(C)=O)cc1 | 150 nM | 27% | 31% | 20% | – | –
C#CCN(C)CCN1C(=O)[C@H](OC(C)=O)[C@H](c2ccc(OC)cc2)Cc2c1cccc2C(F)(F)F | 3300 nM | 25% | 26% | 25% | – | –
COc1ccc([C@@H]2Cc3c(cccc3C(F)(F)F)N(CCCN(C)C)C(=O)[C@@H]2C)cc1 | 1100 nM | 22% | 24% | 24% | – | –
CNC(=O)CN1C(=O)[C@H](OC(C)=O)[C@H](c2ccc(OC)cc2)Cc2c1cccc2C(F)(F)F | 6200 nM | 8% | 13% | 10% | – | –
COc1ccc([C@@H]2Cc3cc(C(F)(F)F)ccc3N(CCN(C)C)C(=O)[C@@H]2CC(C)=O)cc1 | – | 28% | 23% | 28% | – | 2.7
COc1ccc([C@@H]2Cc3c(cccc3C(F)(F)F)N(C(C)CN(C)C)C(=O)[C@@H]2C)cc1 (stereo in doubt; 15n) | – | – | 15% | – | 5900 nM | –
COc1ccc([C@@H]2Cc3c(cccc3C(F)(F)F)N(CCN(C)C)C(=O)[C@@H]2O)cc1 | – | 26% | 21% | 28% | – | 2.1

Structure (SMILES) | IC50 ([1]; Oryctolagus cuniculus, Aorta) | Decrease in blood pressure [2] | Decrease in blood pressure [3] | Decrease in blood pressure [4] | IC50 [1] | logP [5]
COc1ccc([C@@H]2Cc3c(cccc3C(F)(F)F)N(CCN(C)C)C(=O)[C@@H]2C)cc1OC | 3800 nM | 5% | 3% | 5% | – | –
CCC[C@H]1C(=O)N(CCN(C)C)c2ccccc2C[C@H]1c1ccc(OC)cc1 | 340 nM | 11% | 10% | 12% | – | –
COc1cccc([C@@H]2Cc3cc(Cl)ccc3N(CCN(C)C)C(=O)[C@@H]2OC(C)=O)c1 | – | 2% | 5% | 3% | – | –
COc1ccc([C@@H]2Cc3c(cccc3C(F)(F)F)N(CC(C)N(C)C)C(=O)[C@@H]2C)cc1 (stereo in doubt; 15l) | 360 nM | 17% | 26% | 14% | – | –
COc1ccc([C@@H]2Cc3c(cccc3C(F)(F)F)N(CCN3CCCC3)C(=O)[C@@H]2C)cc1 | 1100 nM | 10% | 8% | 11% | – | –
COc1ccc([C@@H]2Cc3cc(OC)ccc3N(CCN(C)C)C(=O)[C@@H]2OC(C)=O)cc1 | – | 8% | 15% | 10% | – | 1.2
C=CC[C@H]1C(=O)N(CCN(C)C)c2ccccc2C[C@H]1c1ccc(OC)cc1 | – | 23% | 25% | 18% | – | 3.3
COc1ccc([C@@H]2Cc3c(OC)cccc3N(CCN(C)C)C(=O)[C@@H]2OC(C)=O)cc1 | – | 0% | 0% | 1% | – | 1.9
COc1ccc([C@@H]2Cc3c(Cl)cccc3N(CCN(C)C)C(=O)[C@@H]2OC(C)=O)cc1 | – | 8% | 9% | 11% | – | 2.4
C[C@H]1C(=O)N(CCN(C)C)c2cccc(C(F)(F)F)c2C[C@H]1c1ccc(O)cc1 | 160 nM | 5% | 10% | 7% | – | –
COc1ccc([C@@H]2Cc3c(cccc3C(F)(F)F)N(CCN(C)C)C(=O)[C@@H]2C)cc1 | 76 nM | 22% | 28% | 22% | – | –
CNc1ccc([C@@H]2Cc3c(cccc3C(F)(F)F)N(CCN(C)C)C(=O)[C@@H]2C)cc1 | 330 nM | 18% | 14% | 20% | – | –
CSc1ccc([C@@H]2Cc3c(cccc3C(F)(F)F)N(CCN(C)C)C(=O)[C@@H]2C)cc1 | 730 nM | 8% | 12% | 5% | – | –
COc1ccccc1[C@@H]1Cc2cc(Cl)ccc2N(CCN(C)C)C(=O)[C@@H]1OC(C)=O | – | 2% | 2% | 0% | – | –
CCOC(=O)c1cccc2c1C[C@@H](c1ccc(OC)cc1)[C@@H](OC(C)=O)C(=O)N2CCN(C)C | – | 6% | 4% | 5% | – | 2.2
COc1ccc([C@@H]2Cc3c(cccc3C(F)(F)F)N(CCN(C)C(C)=O)C(=O)[C@@H]2O)cc1 | 2200 nM | – | – | – | – | –
CNCCN1C(=O)[C@H](OC(C)=O)[C@H](c2ccc(OCOC)cc2)Cc2c1cccc2C(F)(F)F | – | 8% | 6% | 8% | – | –
COc1ccc([C@@H]2Cc3c(cccc3C(F)(F)F)N(C(C)CN(C)C)C(=O)[C@@H]2C)cc1 (stereo in doubt; 15o) | – | 16% | 16% | 16% | 2300 nM | –
